According to ChEMBL document CHEMBL5260803, “Discovery of Novel, Orally Bioavailable β-Amino Acid Azaindole Inhibitors of Influenza PB2” (ACS Med Chem Lett, 2017):

Columns and labels:
Assay type in all cases: functional, organism-based
Influenza A virus [1] = test: Antiviral activity against oseltamivir resistant Influenza A virus A/Georgia/20/2006 (H1N1) infected in MDCK cells incubated for 72 hrs by cell protection assay
In short: (§1)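 MDCK cells incubated with test compound and influenza A virus for 72 h. EC50 is the concentration giving 50% cell protection, reported as the mean of N=3. Oseltamivir resistant or sensitive status was assigned by externally validated phenotypic or genetic analysis.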

Influenza A virus [2] = test: Antiviral activity against oseltamivir resistant Influenza A virus A/Texas/48/2009 (H1N1) infected in MDCK cells incubated for 72 hrs by cell protection assay; in short: as §1
Influenza A virus [3] = test: Antiviral activity against oseltamivir resistant Influenza A virus A/Texas/12/2007 (H3N2) infected in MDCK cells incubated for 72 hrs by cell protection assay; in short: as §1

**Q.** `CC(C)(C)[C@@H](CC(=O)O)Nc1nc(-c2c[nH]c3ncc(F)cc23)ncc1F` was tested. Which EC50 (Influenza A virus [1]) did it give?
**A.** Its EC50 is 2 nM.

**Q.** What about the EC50 (Influenza A virus [2]) of the same compound?
**A.** The EC50 was 2 nM.

**Q.** What about the EC50 (Influenza A virus [3]) of the same compound?
**A.** The EC50 was 30 nM.
